Compound activity (PubChem)
An excerpt weighted towards active compounds, which were near 1.8% of everything screened.
proCasp7 act: counter-screen: procaspase-7 (human) activation. P55210. recombinant procaspase-7, Ac-DEVD-pNA absorbance 405 nm; D23A/D198A/D206A triple mutant, cannot self-cleave; scale: DMSO 0, 5 µM enzyme 100. activation, % at 8.5 µM. actives 0.093% (n = 330,000);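 active = percent activation above the screen-wide mean plus 3 SD, cut at about 25% in these data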
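buffer or medium = Zinc-free HEPES/NaCl buffer, pH 7.4 | material = Procaspase-7 triple mutant (PC-7 D3A) | input = 2 µM procaspase-7 mutant as dispensed | signal = Epi-absorbance of released pNA at 405 nm, two timepoints | timing = 1 h preincubation, 2 h reaction | replicates = singlicate compound testing | evaluation = % activation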
proCasp3 act: activators of human procaspase-3. P42574. recombinant procaspase-3 D3A, Ac-DEVD-pNA absorbance 405 nm. activation, % at 8.5 µM. actives 0.11% (n = 330,000). AID 463141;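 active = activation above the mean of all tested compounds plus 3 SD, cut at about 21% in these data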
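System: Procaspase-3 D3A mutant. Medium: Zinc-free 300 mM NaCl, 50 mM HEPES, 0.01% Triton X-100. Schedule: 1 h preincubation plus 2 h reaction at 25 °C. Measured by: 405 nm absorbance of p-nitroaniline, reads at 0 and 120 min. Read-out: percent activation relative to control range.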
GSTO1 counter: counter-screen for RBBP9 inhibitors: inhibitors of human GSTO1; P78417; recombinant GSTO1, activity-based probe fluorescence polarization; inhibition, % at 5.96 µM; actives 1.1% (n = 300,000);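 active = inhibition above the campaign mean inhibition plus 3 SD, cut at about 35% in these data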
EBNA-1 inhibitor: blocks EBNA-1 binding to DNA; AID 1950; inhibition, % at 14.8 µM; EBNA-1 DNA binding, fluorescence polarization; actives 0.34% (n = 300,000); in the data active = inhibition above about 28%
Apaf-1 inh: inhibitors of human Apaf-1 apoptosome; O14727; reconstituted apoptosome caspase-3 activity, DEVD-Rh110 fluorescence; inhibition, % at 20 µM; actives 0.71% (n = 330,000); active = inhibition of at least 40% at 20 µM
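Assay system – apoptosome proteins · Medium – Hepes buffer, pH 7.5 · Also added – cytochrome c with DEVD-Rh110 · Timing – 30 min compound preincubation, 50 min activation, room temperature · Detection – Rh110 fluorescence, excitation 480 nm, emission 540 nm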
ZTA counter: blocks Epstein-Barr virus ZTA, an EBNA-1 counter-screen. ZTA-DNA binding, fluorescence polarization. inhibition, % at 11 µM. actives 0.15% (n = 320,000). AID 2234; in the data active = inhibition above about 33%
GSTO1 confirm: GSTO1 (human) inhibition, confirmation | inhibition, % at 5.96 µM | actives 54% (n = 2,400) | shares compounds with GSTO1 counter | recombinant GSTO1, probe fluorescence polarization;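 active = inhibition above the primary screen's cutoff, its mean inhibition plus 3 SD, cut at about 35% in these data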;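 also: loss of polarization as inhibitors block binding of rhodamine sulfonate ester activity probe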
GSTO1 ABPP inh: GSTO1 (human) inhibition by gel ABPP. shares compounds with GSTO1 counter. actives 30% (n = 130). recombinant GSTO1, gel ABPP SE-Rh probe fluorescence. inhibition, % at 1 µM;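 active = inhibition of the enzyme GSTO1 above about 75%, limit read from the data; inactive = inhibition below that limit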
Large screens that a line does not name were inactive (follow-up assays come after a bar, where shown).

O=C(NN1C(=O)c2ccccc2NC1c1ccc([N+](=O)[O-])o1)c1ccc(Br)cc1 (configuration not stated)	GSTO1 counter 39 | GSTO1 confirm inactive
O=C(CC1SC(N2CCCC2)=NC1=O)Nc1ccc(C(=O)NCc2ccc(F)cc2)cc1 (configuration not stated)	none (no result: proCasp7 act, proCasp3 act, GSTO1 counter, EBNA-1 inhibitor, ZTA counter)
CCN(C(=O)COC(=O)CCCOc1ccccc1)c1c(N)n(Cc2ccccc2)c(=O)[nH]c1=O	none (no result: GSTO1 counter, EBNA-1 inhibitor)
COc1ccccc1-c1sc2cc3c(cc2c1C#Cc1cncn1C)OCO3	none (no result: GSTO1 counter, EBNA-1 inhibitor, ZTA counter)
Cc1ccc(C)c(NC(=O)C2CC3CCC2C3)c1 (configuration not stated)	none
Oc1ccc(C[C@H]2CNCCN2CCc2cccc(F)c2)cc1	none
CS(=O)(=O)c1ccc2nc(NC(=O)CN3C(=O)NC4(CCCC4)C3=O)sc2c1	none
Cc1cc(C)cc(NC(=S)Nc2cccc3ccccc23)c1	none
O=[N+]([O-])c1ccc(/C=N/Nc2nc(NCc3ccccc3)nc(N3CCOCC3)n2)cc1	none
CC(C)Cc1nnc(NC(=O)C2CC(=O)N(c3ccc4c(c3)OCCO4)C2)s1 (configuration not stated)	none (no result: GSTO1 counter, EBNA-1 inhibitor)
CCOc1cc(CNc2ccc(N(C)C)cc2)cc(Br)c1OCC(=O)NC(C)(C)C	GSTO1 counter 81, EBNA-1 inhibitor active, Apaf-1 inh 44, ZTA counter active | GSTO1 confirm inactive
CN(C(=S)Nc1ccc(Oc2ccccc2)cc1)c1ccc(O)cc1	GSTO1 counter 79.1 (no result: Apaf-1 inh) | GSTO1 confirm inactive
COc1cc2nc(N3CCN(c4cc(C)ccc4C)CC3)nc(N)c2cc1OC	none
CN(C)c1ccc(C(C(=O)NCC2CCCO2)N(Cc2ccccc2)C(=O)c2snc(C(N)=O)c2N)cc1 (configuration not stated)	none
COc1ccccc1N(CC1CO1)S(=O)(=O)c1ccccc1 (configuration not stated)	GSTO1 counter 85 | GSTO1 confirm 78 | GSTO1 ABPP inh inactive
Cc1ccc(CN=Cc2[nH]c3ccc(Br)c(Cl)c3c2O)cc1	GSTO1 counter 51.7 | GSTO1 confirm inactive
CN(C)c1ccc(CCc2ccc(N)cc2)cc1	none
COc1ccccc1Oc1c(C)oc2c(CN3CCN(CCO)CC3)c(O)ccc2c1=O	GSTO1 counter 67 | GSTO1 confirm inactive
CCN(CC(=O)Nc1ccc2c(c1)OCCO2)C(=O)/C=C/c1cccc(OC)c1OC	none
CCOc1cc(N2CCOCC2)c(OCC)cc1NC(=O)COC(=O)[C@@H]1CCCN1S(=O)(=O)c1ccccc1F	GSTO1 counter 79.5 | GSTO1 confirm 80.0
CN(C(=S)Nc1cccnc1)c1ccc(O)cc1	GSTO1 counter 82.8 (no result: Apaf-1 inh) | GSTO1 confirm inactive
CCC(Sc1nc(-c2cccc(OC)c2)c(C#N)c(=O)[nH]1)C(=O)Nc1nnc(C(C)C)s1 (configuration not stated)	GSTO1 counter 50 | GSTO1 confirm 62
CCc1cc2cc(C)ccc2nc1SCC(=O)NC1CCCC1	none
O=C(CCl)N1c2ccccc2CCc2ccccc21	GSTO1 counter 68.7 | GSTO1 confirm 85.1 | GSTO1 ABPP inh inactive
COCC(C)NC(=O)c1cc(-c2ccc(OC)c(OC)c2)on1 (configuration not stated)	GSTO1 counter 53 | GSTO1 confirm inactive
O=C(O)c1ccc2c(c1)[C@@H]1C=CC[C@@H]1[C@H](c1ccccn1)N2	GSTO1 counter 50.5, ZTA counter 79.8 | GSTO1 confirm inactive
N/C(=C\C(=O)c1cc(Cl)ccc1O)C(Cl)(Cl)Cl	GSTO1 counter 65.2 | GSTO1 confirm 77.1
Cc1cc(C)n(C(C)CNS(=O)(=O)c2ccc(C)c(C)c2)n1 (configuration not stated)	none
CC1=CC(C)(C)Nc2ccc(OC(=O)CN3C(=O)CCC3=O)cc21	GSTO1 counter 62 | GSTO1 confirm inactive
Cc1cc(=O)n(-c2ccccc2Cl)[nH]1	GSTO1 counter 48 | GSTO1 confirm inactive
COc1ccc2ccc3c(c2c1)N=CC1(O3)N(C)c2ccccc2C1(C)C (configuration not stated)	GSTO1 counter 89.7 | GSTO1 confirm inactive
Cn1c(=O)c(NCCc2ccccc2)c2c3c(cccc31)C(=O)c1ccccc1-2	GSTO1 counter 156 | GSTO1 confirm 118
CC(C)(C)OC(=O)C[C@H]1C/C=C\C[C@H](CC(=O)N(CCO)Cc2ccccc2)C(=O)N[C@@H](c2ccccc2)COC1=O	none (no result: GSTO1 counter, EBNA-1 inhibitor, ZTA counter)
CCCCN1CC(=O)N2[C@H]3c4cc(Cl)ccc4OC[C@@H]3[C@H](c3ccccc3)[C@]2(C)C1=O	none (no result: GSTO1 counter, EBNA-1 inhibitor)
CN(Cc1ccc(F)cc1)C(=O)c1ccc(NC(=O)CC2SC(N3CCCC3)=NC2=O)cc1 (configuration not stated)	none
O=C(O)C1Nc2c(O)cccc2C2C=CCC12 (configuration not stated)	GSTO1 counter 60.6, EBNA-1 inhibitor 42.3 | GSTO1 confirm 51.9
N#CC1(NC(=O)COC(=O)c2cc(O)c3ccccc3c2O)CCCCC1	GSTO1 counter 61.1, Apaf-1 inh 72.7 | GSTO1 confirm 57.4
CC(C)CC1CCCCC1OC(=O)C[N+]1(C)CCCCC1 (configuration not stated)	none
CC[N+](C)(C)CCN(Cc1ccc(Cl)cc1)c1ccccn1	none
COc1cc(OC)cc(OC(=O)C2CCN(C3=NS(=O)(=O)c4ccccc43)CC2)c1	none (no result: GSTO1 counter, EBNA-1 inhibitor)
COc1cccc(C(C(=O)NCC2CCCO2)N(C(=O)Cn2nnc3ccccc32)c2ccc(NC(C)=O)cc2)c1OC (configuration not stated)	none
CCCCNc1c2c3c(cccc3n(C)c1=O)C(=O)c1ccccc1-2	GSTO1 counter 44 | GSTO1 confirm inactive
COc1ccc(CCNC(=O)C(=O)NCC2OCCN2S(=O)(=O)c2cc(F)ccc2F)cc1 (configuration not stated)	none
Oc1c(C=NCc2ccc(F)cc2)[nH]c2ccc(Br)c(Cl)c12	GSTO1 counter 47.6 | GSTO1 confirm inactive
C=CCNC(=S)NNC(=O)c1cc(O)ccc1O	GSTO1 counter 62 | GSTO1 confirm inactive
COC(=O)C1(C(F)(F)F)C2C=CC(C2)N1S(=O)(=O)c1ccc(C)cc1 (configuration not stated)	none
Cc1cc(=O)n(-c2ccc(O)cc2)[nH]1	GSTO1 counter 73 | GSTO1 confirm inactive
O=C(O)c1ccc2cccc(O)c2n1	GSTO1 counter 39.2 | GSTO1 confirm inactive
Fc1ccccc1-c1nc(NCc2ccco2)c2ccccc2n1	none
COc1ccc(NC(=O)c2cc(-c3ccc(OC)c(OC)c3)on2)cc1OC	none
O=C1/C(=C/c2cccnc2)SC(=S)N1Nc1ccccc1	GSTO1 counter 52 | GSTO1 confirm inactive
CN1c2ccccc2C(C)(C)C12CC(CCl)=NO2 (configuration not stated)	GSTO1 counter 46 | GSTO1 confirm 96 | GSTO1 ABPP inh inactive
